The term Kd denotes the equilibrium constant for the complex coming apart. Read a high Kd as weaker binding. One may read the koff as the first-order rate constant of dissociation. The term kon denotes the second-order rate constant of association. A higher kon goes with fast association. What is called EC50 is the concentration giving half of the maximal effect.

The target of one assay is T1, mouse Elp2 protein (Mus musculus, UniProt Q91WG4).
T1 sequence (Q91WG4 1-831): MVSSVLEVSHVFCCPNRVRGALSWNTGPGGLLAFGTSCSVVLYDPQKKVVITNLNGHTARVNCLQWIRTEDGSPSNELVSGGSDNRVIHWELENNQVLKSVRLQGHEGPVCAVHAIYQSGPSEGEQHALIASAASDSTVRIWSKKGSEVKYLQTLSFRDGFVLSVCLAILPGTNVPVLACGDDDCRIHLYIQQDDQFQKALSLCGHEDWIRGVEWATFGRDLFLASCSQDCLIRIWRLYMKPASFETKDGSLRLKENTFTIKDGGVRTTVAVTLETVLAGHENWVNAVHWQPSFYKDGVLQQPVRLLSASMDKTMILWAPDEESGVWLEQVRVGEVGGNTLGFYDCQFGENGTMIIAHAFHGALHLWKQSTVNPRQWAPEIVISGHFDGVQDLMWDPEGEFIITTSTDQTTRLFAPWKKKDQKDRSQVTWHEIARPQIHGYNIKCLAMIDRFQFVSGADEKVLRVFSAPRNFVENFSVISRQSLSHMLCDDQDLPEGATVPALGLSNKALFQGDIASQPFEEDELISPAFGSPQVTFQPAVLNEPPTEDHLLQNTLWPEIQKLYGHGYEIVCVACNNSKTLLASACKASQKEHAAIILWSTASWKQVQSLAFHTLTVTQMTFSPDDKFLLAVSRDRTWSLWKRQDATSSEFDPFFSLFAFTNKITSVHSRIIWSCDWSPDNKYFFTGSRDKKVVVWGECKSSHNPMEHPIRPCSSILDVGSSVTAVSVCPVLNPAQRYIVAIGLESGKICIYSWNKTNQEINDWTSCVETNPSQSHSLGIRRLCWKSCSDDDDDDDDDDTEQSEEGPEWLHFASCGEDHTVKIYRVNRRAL
In words: SPRi affinity measurement of chip-immobilized library compounds to Elp2 protein. It counts as binding.

Assay [1] concerns C2C12 cells. The assay can be described thus: ALP staining and activity, inflammatory differentiation. It is filed as cell-based. To be noted: Mus musculus, C2C12, read-out: EC50 based on ALP activity.
For assay [2], the system named is MC3T3-E1 cells. In words: ALP staining and activity, self-differentiation. It is filed as cell-based. The note with it: Mus musculus, MC3T3-E1, read-out: EC50 based on ALP activity. A digest of the protocol: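 MC3T3-E1 cells in DMEM with 10% FBS and 1% penicillin/streptomycin at 37 °C, 5% CO2; plated at 50% confluence, 24 h. No inducer. On day 0, given ddH2O solvent or 5 ng mL−1 TNF-α ± test compound at eleven levels (10 nM–800 μM). On day 7: kit ALP stain; ALP activity by OD 405 nm, per μg BCA total protein; EC50 from ALP activity. Mean ± SEM, triplicate.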

Assay [3] concerns MC3T3-E1 cells. In words: Q-PCR of osteogenic differentiation marker genes, SD model. It counts as cell-based, mouse. The note with it: MC3T3-E1, day 7, with TNF-α. A digest of the protocol:
(§1)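 On day 7 after day-0 treatment (5 ng mL−1 TNF-α ± test compound; C2C12 also with 100 ng mL−1 BMP-2), 2 × 10^5 cells harvested. Total RNA by TRIzol, column-purified and DNase-treated; 0.25 μg reverse transcribed. COL-I, ALP, OCN, BMP-2, RUNX-2 and OSX measured by real-time Q-PCR with gene-specific primers. Normalised to β-actin by ΔΔCt. Triplicate.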

In assay [4] the test system is MC3T3-E1 cells. The assay can be described thus: Mineralization assessment by Alizarin Red S staining, SD model. It is filed as cell-based, mouse. To be noted: MC3T3-E1, day 35, with TNF-α, vs negative control (p < 0.05).
Assay [5] deals with melanoma cells bearing B-Raf^V600E. To be noted: cited from earlier work.
For assay [6], the system named is B-Raf^V600E dependented tumor xenograft models. To be noted: orally dosed, without evidence of cytotoxicity; cited from earlier work.
Assay [7] deals with C2C12 cells. The assay can be described thus: Q-PCR of osteogenic differentiation marker genes, ID model. The note with it: C2C12, day 7, with TNF-α. It is filed as cell-based, mouse. A digest of the protocol:
as §1

For assay [8], the system named is C2C12 cells. In words: Mineralization assessment by Alizarin Red S staining, ID model. It is filed as cell-based, mouse. To be noted: C2C12, day 35, with TNF-α, vs negative control (p < 0.05).
[9] abbreviates: SPRi, Elp2 200-3200 nM, 1:1 Langmuir binding.

Structures can show the parent of a compound that is named as a salt. Where two headings read alike, the source gives them in different places.

For `CC(C)N(CCC(c1ccccc1)c1cc(CO)ccc1O)C(C)C` (centres unmarked) [5-Hydroxymethyl tolterodine], on mouse Elp2 protein (setting [9]), the Kd worked out at 1.47 µM, the koff is 0.0166 s⁻¹ and the kon is 11300 M⁻¹ s⁻¹.

At mouse Elp2 protein, `CNC[C@H](O)c1ccc(O)c(O)c1` [Epinephrine bitartrate] displayed a Kd of 0.676 µM, a koff of 0.000529 s⁻¹ and a kon of 783 M⁻¹ s⁻¹.

On mouse Elp2 protein, `O=C1O[C@H](CO)[C@@H](O)[C@H](O)[C@H]1O` [Gluconolactone] returned a dissociation constant Kd of 31 µM, an off-rate constant (koff) of 0.0819 s⁻¹ and a kon of 2640 M⁻¹ s⁻¹.

Take `CC(C)NCC(O)c1ccc(O)c(O)c1` (centres unmarked) [Isoprenaline hydrochloride]: on mouse Elp2 protein, the Kd was 4.6 µM, the koff amounted to 0.00454 s⁻¹ and the kon turned out to be 987 M⁻¹ s⁻¹.

Take `CCCS(=O)(=O)Nc1ccc(F)c(C(=O)c2c[nH]c3ncc(Cl)cc23)c1F` [PLX-4720]: the EC50 with C2C12 cells [1] came to 10.3 µM; with MC3T3-E1 cells [2], 16.7 µM. The “mRNA expression levels of COL-I, ALP, OCN, BMP-2, RUNX-2 and OSX” value with MC3T3-E1 cells [3] and in the assay on C2C12 cells [7] was “elevated” throughout. Besides, the “Mineralization, Alizarin Red S stained spots” value in the assay with MC3T3-E1 cells [4] and with C2C12 cells [8] was “more stained spots compared with the negative control” in each case. In assay [5], the ERK phosphorylation result was “significantly inhibits”. In addition, the tumor growth entry in assay [6] was “tumor growth delays”.

On mouse Elp2 protein, `Cn1nnc2c(C(N)=O)ncn2c1=O` [Temozolomide] displayed a dissociation constant (Kd) of 2.53 µM, a koff of 0.000462 s⁻¹ and a kon of 182 M⁻¹ s⁻¹.

On mouse Elp2 protein (setting [9]), RK-33 displayed a Kd of 0.481 µM, a koff of 2.59e-05 s⁻¹ and a kon of 53.8 M⁻¹ s⁻¹.

The record behind these values is paper PMC9059734 (RSC Advances, 2019).
